Data on two compounds can be found in ChEMBL document CHEMBL5696442, “Discovery of type II inhibitors of TGFβ-activated kinase 1 (TAK1) and mitogen-activated protein kinase kinase kinase kinase 2 (MAP4K2)” (J Med Chem, 2015).

Format in all cases: cell-based
Experiment [1] has as its target T1, Mitogen-activated protein kinase kinase kinase 3 (Homo sapiens) (UniProt Q99759).
T1 sequence (whole entry): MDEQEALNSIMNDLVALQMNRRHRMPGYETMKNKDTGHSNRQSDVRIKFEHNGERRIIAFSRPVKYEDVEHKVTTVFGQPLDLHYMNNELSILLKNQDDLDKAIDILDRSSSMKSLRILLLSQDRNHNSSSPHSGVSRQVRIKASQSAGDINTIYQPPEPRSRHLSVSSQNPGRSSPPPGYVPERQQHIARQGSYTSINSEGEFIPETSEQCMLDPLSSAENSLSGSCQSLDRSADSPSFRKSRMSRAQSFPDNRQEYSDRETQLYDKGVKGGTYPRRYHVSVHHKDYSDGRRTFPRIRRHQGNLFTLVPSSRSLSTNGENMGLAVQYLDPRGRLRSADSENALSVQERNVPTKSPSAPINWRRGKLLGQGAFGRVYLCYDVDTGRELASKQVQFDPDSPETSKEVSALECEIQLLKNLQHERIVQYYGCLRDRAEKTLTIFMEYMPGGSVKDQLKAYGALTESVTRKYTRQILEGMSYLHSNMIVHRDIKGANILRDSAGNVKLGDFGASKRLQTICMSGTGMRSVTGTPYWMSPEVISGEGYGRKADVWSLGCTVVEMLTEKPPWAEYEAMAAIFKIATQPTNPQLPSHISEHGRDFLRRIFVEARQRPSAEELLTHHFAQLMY
As to the kind of experiment: Inhibition of MAP3K3 Lys1 labeling site in human A-375 cells at 0.05 uM by KiNativ Profiling analysis relative to control.

For experiment [2], the target named is Ribosomal protein S6 kinase alpha-3 (Homo sapiens) (UniProt P51812). As to the kind of experiment: Inhibition of RSK2 domain2 Protein Kinase Domain in human A-375 cells at 0.5 uM by KiNativ Profiling analysis relative to control. The gist of the method:
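Live A375 melanoma cells treated with compound at 5 or 0.5 μM, then lysed. Lysate kinases were labeled with a lysine-reactive ATP or ADP-biotin probe. Inhibition was read as protection of labeling sites from the probe.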

For experiment [3], the target named is T2, Serine/threonine-protein kinase Nek8 (Homo sapiens) (UniProt Q86SG6).
T2 sequence (whole entry): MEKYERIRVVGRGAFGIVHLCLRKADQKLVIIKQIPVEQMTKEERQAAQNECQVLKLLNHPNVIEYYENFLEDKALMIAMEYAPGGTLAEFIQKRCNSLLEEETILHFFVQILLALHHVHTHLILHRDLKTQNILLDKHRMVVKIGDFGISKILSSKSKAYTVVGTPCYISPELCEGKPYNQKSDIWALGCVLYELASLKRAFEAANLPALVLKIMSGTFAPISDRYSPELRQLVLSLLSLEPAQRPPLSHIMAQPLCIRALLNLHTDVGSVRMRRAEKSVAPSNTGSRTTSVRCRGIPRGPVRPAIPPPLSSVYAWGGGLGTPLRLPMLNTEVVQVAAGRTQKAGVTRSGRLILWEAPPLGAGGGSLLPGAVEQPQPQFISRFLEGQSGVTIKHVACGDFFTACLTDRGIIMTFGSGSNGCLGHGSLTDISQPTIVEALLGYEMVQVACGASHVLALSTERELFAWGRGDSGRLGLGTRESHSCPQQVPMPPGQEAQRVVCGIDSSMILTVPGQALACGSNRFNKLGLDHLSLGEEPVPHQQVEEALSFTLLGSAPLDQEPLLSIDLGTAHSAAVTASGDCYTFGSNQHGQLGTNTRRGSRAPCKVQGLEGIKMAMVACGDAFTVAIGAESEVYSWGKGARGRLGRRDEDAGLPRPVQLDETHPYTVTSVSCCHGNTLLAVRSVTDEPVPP
As to the kind of experiment: Inhibition of NEK8 Lys2 labeling site in human A-375 cells at 0.05 uM by KiNativ Profiling analysis relative to control.

Experiment [4] has as its target T3, Serine/threonine-protein kinase TBK1 (Homo sapiens) (UniProt Q9UHD2).
T3 sequence (whole entry): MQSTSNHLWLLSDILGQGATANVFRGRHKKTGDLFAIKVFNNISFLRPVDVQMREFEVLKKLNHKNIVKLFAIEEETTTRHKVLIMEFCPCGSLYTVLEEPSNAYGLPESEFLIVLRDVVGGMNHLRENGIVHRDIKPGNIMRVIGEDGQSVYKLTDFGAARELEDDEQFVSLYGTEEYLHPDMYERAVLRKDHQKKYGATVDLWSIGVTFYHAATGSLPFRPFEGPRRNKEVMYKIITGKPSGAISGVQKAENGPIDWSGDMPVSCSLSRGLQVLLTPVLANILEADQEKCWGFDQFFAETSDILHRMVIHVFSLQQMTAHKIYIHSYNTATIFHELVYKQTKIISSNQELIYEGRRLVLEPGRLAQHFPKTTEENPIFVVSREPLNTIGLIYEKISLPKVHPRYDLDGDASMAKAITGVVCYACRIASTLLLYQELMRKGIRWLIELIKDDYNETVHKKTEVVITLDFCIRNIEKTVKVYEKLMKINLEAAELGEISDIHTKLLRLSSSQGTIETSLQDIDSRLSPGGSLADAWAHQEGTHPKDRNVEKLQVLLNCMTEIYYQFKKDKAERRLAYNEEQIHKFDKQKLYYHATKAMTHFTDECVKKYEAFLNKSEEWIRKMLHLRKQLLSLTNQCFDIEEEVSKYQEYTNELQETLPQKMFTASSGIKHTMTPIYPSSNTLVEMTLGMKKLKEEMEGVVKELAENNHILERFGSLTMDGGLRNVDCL
As to the kind of experiment: Inhibition of TBK1 Lys1 labeling site in human A-375 cells at 5 uM by KiNativ Profiling analysis relative to control.

For experiment [5], the target named is Phosphatidylinositol 4,5-bisphosphate 3-kinase catalytic subunit beta isoform (Homo sapiens) (UniProt P42338). As to the kind of experiment: Inhibition of PIK3CB ATP labeling site in human A-375 cells at 0.05 uM by KiNativ Profiling analysis relative to control.
Phosphatidylinositol 4,5-bisphosphate 3-kinase catalytic subunit beta isoform (Homo sapiens), sequence (P42338 whole entry, looked up, the tested form may be a part, canonical isoform): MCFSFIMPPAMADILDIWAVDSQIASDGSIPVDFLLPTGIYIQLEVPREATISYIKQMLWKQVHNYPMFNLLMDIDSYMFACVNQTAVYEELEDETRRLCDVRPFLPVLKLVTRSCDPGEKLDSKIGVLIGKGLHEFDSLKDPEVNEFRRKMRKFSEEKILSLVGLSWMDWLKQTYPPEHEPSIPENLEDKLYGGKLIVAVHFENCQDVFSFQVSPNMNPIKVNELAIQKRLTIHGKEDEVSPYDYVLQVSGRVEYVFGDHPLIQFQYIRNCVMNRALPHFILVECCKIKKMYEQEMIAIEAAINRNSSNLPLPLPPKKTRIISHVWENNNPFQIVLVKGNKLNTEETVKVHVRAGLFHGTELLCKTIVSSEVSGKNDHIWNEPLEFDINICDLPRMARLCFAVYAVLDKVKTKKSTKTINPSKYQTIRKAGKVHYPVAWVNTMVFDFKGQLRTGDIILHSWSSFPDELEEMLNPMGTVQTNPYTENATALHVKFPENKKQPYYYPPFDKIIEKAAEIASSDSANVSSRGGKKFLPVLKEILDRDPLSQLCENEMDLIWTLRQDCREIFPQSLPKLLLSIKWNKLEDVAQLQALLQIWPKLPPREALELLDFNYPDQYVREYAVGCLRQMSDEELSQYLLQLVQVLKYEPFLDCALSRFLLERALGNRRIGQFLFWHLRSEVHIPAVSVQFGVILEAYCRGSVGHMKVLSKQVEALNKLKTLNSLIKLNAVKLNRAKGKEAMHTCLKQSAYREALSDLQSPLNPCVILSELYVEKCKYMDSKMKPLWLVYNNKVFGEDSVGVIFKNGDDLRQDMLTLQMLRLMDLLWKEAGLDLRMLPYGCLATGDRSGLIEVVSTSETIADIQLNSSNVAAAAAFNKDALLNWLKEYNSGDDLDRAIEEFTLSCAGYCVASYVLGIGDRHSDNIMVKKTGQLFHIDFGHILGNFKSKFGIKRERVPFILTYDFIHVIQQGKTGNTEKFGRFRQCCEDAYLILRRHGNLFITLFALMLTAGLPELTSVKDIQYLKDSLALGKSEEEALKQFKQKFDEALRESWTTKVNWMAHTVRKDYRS
Experiment [6] has as its target Casein kinase II subunit alpha (Homo sapiens) (UniProt P68400). As to the kind of experiment: Inhibition of CK2a1 Protein Kinase Domain in human A-375 cells at 5 uM by KiNativ Profiling analysis relative to control. The method, boiled down:
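Intact A375 melanoma cells were treated with compound at 5 or 0.5 μM, then lysed. Lysate kinases were labeled with a lysine-reactive ATP or ADP-biotin probe (KiNativ). Inhibition is read as protection of each kinase labeling site from probe labeling.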

Experiment [7] has the same target. The experiment can be described thus: Inhibition of CK2a1 Protein Kinase Domain in human A-375 cells at 0.5 uM by KiNativ Profiling analysis relative to control. The method, boiled down: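 Live A375 melanoma cells were treated with compound at 5 or 0.5 μM. The cells were then lysed, and the lysates were labeled with a lysine-reactive ATP or ADP-biotin acyl probe (KiNativ). Inhibition is the compound's protection of each kinase labeling-site peptide from probe labeling, relative to untreated control.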

Experiment [8] has as its target Tyrosine-protein kinase receptor UFO (Homo sapiens) (UniProt P30530). As to the kind of experiment: Inhibition of AXL ACT labeling site in human A-375 cells at 0.05 uM by KiNativ Profiling analysis relative to control.
In experiment [9] the target is T3, Serine/threonine-protein kinase TBK1 (Homo sapiens). The experiment can be described thus: Inhibition of TBK1 Lys1 labeling site in human A-375 cells at 0.5 uM by KiNativ Profiling analysis relative to control.

Casein kinase II subunit alpha (Homo sapiens), sequence (P68400 whole entry, looked up, the tested form may be a part): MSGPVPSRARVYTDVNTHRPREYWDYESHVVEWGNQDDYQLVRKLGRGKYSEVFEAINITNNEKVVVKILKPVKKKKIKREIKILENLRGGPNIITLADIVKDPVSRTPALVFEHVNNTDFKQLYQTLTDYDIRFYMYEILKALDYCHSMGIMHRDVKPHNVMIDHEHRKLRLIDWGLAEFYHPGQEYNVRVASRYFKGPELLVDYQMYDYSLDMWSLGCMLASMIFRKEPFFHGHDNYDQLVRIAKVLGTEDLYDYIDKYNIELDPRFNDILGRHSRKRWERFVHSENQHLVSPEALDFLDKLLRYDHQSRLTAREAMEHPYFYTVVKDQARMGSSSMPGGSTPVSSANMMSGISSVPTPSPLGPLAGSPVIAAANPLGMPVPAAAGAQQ
Tyrosine-protein kinase receptor UFO (Homo sapiens), sequence (P30530 whole entry): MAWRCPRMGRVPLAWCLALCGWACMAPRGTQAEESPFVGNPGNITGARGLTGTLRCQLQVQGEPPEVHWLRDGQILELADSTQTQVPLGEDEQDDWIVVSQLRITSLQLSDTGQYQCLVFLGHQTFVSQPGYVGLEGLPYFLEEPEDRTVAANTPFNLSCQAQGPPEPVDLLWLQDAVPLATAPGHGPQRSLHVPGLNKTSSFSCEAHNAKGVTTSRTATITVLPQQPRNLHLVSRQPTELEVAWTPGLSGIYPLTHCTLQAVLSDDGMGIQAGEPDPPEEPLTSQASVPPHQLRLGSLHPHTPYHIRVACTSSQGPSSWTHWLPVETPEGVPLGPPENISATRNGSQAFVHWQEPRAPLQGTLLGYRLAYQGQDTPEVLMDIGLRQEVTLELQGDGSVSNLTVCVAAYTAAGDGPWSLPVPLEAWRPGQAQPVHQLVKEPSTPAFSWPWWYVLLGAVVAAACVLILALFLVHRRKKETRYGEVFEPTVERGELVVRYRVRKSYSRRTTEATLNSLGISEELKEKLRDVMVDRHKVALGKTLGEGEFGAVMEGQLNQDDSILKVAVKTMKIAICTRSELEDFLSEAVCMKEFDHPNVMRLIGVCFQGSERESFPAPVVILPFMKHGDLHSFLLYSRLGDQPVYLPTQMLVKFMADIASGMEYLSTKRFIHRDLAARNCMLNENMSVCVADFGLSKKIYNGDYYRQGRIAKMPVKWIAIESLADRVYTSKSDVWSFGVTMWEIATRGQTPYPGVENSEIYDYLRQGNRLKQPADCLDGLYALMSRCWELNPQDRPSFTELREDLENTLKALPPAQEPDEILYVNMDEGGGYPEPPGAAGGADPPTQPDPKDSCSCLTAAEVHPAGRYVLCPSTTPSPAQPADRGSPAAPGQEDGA
Ribosomal protein S6 kinase alpha-3 (Homo sapiens), sequence (P51812 whole entry, the tested form may be a part): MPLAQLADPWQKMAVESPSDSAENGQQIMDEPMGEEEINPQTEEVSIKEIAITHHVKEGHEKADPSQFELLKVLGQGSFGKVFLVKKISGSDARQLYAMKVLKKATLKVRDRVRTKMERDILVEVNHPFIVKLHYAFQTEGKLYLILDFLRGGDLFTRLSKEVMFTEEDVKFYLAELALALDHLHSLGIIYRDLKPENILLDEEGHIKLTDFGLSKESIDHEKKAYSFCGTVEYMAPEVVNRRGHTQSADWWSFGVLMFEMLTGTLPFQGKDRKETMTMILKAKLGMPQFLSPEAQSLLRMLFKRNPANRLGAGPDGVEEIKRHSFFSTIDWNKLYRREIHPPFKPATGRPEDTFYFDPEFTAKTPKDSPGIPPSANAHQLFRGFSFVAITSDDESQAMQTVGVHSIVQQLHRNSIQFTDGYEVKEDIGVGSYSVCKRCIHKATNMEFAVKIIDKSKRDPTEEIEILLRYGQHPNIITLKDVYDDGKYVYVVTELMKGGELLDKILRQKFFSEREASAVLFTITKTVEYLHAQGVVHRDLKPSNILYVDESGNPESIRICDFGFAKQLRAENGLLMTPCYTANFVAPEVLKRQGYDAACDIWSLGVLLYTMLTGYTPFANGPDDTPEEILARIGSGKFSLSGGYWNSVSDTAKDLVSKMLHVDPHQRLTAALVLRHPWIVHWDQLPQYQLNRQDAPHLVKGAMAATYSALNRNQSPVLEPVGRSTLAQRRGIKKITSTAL

For orientation: inhibition means the relative decrease from the control value, in per cent. With `CCN1CCN(Cc2ccc(NC(=O)c3ccc(C)c(/C=C/c4cnc5[nH]ccc5c4OC)c3)cc2C(F)(F)F)CC1`, the inhibition in experiment [1] was 31%; in experiment [2], -4.1%; in experiment [3], -9.3%; in experiment [4], 42.7%; in experiment [5], 38.5%; in experiment [6], 1%. Moreover, the inhibition turned out to be 12.9% in [7], 10.1% in [8] and 28.7% in experiment [9].
With `CCN1CCN(Cc2ccc(NC(=O)c3ccc(C)c(Oc4ccnc5[nH]ccc45)c3)cc2C(F)(F)F)CC1`, the inhibition in experiment [1] is 16.7%; in experiment [2] it was 7.2%; in [3] it was -1.6%; in experiment [4], 13.2%; in experiment [5] it was 3.1%; in experiment [6], 15.4%. In addition, the inhibition was determined as 2% in experiment [7], 12.4% in experiment [8] and 17.1% in experiment [9].
